Laboratory results as given in ChEMBL document CHEMBL4373703 (J Med Chem, 2019).
≈ marks a conversion by molar mass, not a printed value. Calls of active or inactive are those of the source. The calls are words filed in the database; no cut-off is given here.

Legend:
Rattus norvegicus [1] = experiment: Antiarthritic activity in Lewis rat model of collagen-induced arthritis assessed as reduction in ankle histopathological scores at 0.3 mg/kg, po administered via gavage once daily starting from day 6 to day 16 relative to control; design: scale not given: the % may be the effect or the level left
[2] = Half-life in Wistar rat plasma at 2 mg/kg, iv or 10 mg/kg, po administered as suspension; assay type: ADME, organism-based
[3] = Intrinsic clearance in human liver microsomes at 1 uM in presence of NADPH measured up to 30 mins by LC-MS/MS analysis; assay type: ADME, Microsome; conditions: read-out: CLH
[4] = Tmax in NMRI mouse at 3 mg/kg, po administered as suspension; assay type: ADME, organism-based; conditions: in vivo
Mus musculus [5] = experiment: Antiarthritic activity in […] model of collagen-induced arthritis assessed as reduction in ankle swelling at 3 mg/kg, po administered via gavage once daily starting from day 6 to day 16 and measured from day 11 to day 17 by caliper method; assay type: functional, organism-based
Procedure, shortened: (§1)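 Female Lewis rats with semi-established type II collagen arthritis were dosed by oral gavage once daily on days 6–16 with vehicle (20% hydroxypropyl-beta-cyclodextrin in H2O), test agent (0.3–30 mg/kg) or methotrexate 0.1 mg/kg. Ankle thickness was measured daily by caliper, and animals were terminated on day 17. n = 10 per treatment group, 4 normal controls; ANOVA vs vehicle, P ≤ 0.05.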

[6] = Half-life in Mongrel dog plasma at 1 mg/kg, iv or 3 mg/kg, po administered as suspension; assay type: ADME, organism-based, Canis lupus familiaris
Rattus norvegicus [7] = experiment: Antiarthritic activity in Lewis rat model of collagen-induced arthritis assessed as reduction in ankle histopathological scores at 10 mg/kg, po administered via gavage once daily starting from day 6 to day 16 relative to control; design: scale not given: the % may be the effect or the level left
Mus musculus [8] = experiment: Inhibition of B cell activation in C57BL/6 mouse at 1 mg/kg, po after 24 hr relative to control; assay type: functional
Procedure, shortened: (§2)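 Normal C57BL/6 mice received a single oral dose of 1 mg/kg and were tested in an in vivo B cell stimulation assay. Inhibition of B cell activation was read at 1 h and 24 h after dosing.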

[9] = Apparent permeability across apical to basolateral side in human Caco2 cells at 1 uM incubated for 2 hrs by LC-MS/MS analysis; assay type: ADME, cell-based; conditions: Caco-2
[10] = Stability of the compound in plasma (unknown origin) assessed as compound remaining at 4 hrs; assay type: ADME, cell-free; conditions: read-out: Stability
Mus musculus [11] = experiment: Inhibition of B cell activation in C57BL/6 mouse at 1 mg/kg, po after 0.25 hr relative to control; assay type: functional
Rattus norvegicus [12] = experiment: Antiarthritic activity in Lewis rat model of collagen-induced arthritis assessed as reduction in ankle histopathological scores at 1 mg/kg, po administered via gavage once daily starting from day 6 to day 16 relative to control; design: scale not given: the % may be the effect or the level left
[13] = Tmax in Wistar rat at 10 mg/kg, po administered as suspension; assay type: ADME, organism-based; conditions: in vivo
[14] = Tmax in Mongrel dog at 3 mg/kg, po administered as suspension; assay type: ADME, organism-based, Canis lupus familiaris; conditions: in vivo
[15] = Oral bioavailability in NMRI mouse at 3 mg/kg; assay type: ADME, organism-based; conditions: in vivo
Rattus norvegicus [16] = experiment: Antiarthritic activity in Lewis rat model of collagen-induced arthritis assessed as reduction in ankle histopathological scores at 3 mg/kg, po administered via gavage once daily starting from day 6 to day 16 relative to control; design: scale not given: the % may be the effect or the level left
[17] = Half-life in NMRI mouse plasma at 1 mg/kg, iv or 3 mg/kg, po administered as suspension; assay type: ADME, organism-based
Mus musculus [18] = experiment: Inhibition of B cell activation in C57BL/6 mouse at 1 mg/kg, po after 1 hr relative to control; assay type: functional
Procedure, shortened: as §2

[19] = molecular target: Voltage-gated inwardly rectifying potassium channel KCNH2 (Homo sapiens, UniProt Q12809); experiment: Inhibition of human ERG expressed in HEK293 cells at -80 mV holding potential by […]; assay type: cell-based
Sequence of Voltage-gated inwardly rectifying potassium channel KCNH2 (Q12809 whole entry): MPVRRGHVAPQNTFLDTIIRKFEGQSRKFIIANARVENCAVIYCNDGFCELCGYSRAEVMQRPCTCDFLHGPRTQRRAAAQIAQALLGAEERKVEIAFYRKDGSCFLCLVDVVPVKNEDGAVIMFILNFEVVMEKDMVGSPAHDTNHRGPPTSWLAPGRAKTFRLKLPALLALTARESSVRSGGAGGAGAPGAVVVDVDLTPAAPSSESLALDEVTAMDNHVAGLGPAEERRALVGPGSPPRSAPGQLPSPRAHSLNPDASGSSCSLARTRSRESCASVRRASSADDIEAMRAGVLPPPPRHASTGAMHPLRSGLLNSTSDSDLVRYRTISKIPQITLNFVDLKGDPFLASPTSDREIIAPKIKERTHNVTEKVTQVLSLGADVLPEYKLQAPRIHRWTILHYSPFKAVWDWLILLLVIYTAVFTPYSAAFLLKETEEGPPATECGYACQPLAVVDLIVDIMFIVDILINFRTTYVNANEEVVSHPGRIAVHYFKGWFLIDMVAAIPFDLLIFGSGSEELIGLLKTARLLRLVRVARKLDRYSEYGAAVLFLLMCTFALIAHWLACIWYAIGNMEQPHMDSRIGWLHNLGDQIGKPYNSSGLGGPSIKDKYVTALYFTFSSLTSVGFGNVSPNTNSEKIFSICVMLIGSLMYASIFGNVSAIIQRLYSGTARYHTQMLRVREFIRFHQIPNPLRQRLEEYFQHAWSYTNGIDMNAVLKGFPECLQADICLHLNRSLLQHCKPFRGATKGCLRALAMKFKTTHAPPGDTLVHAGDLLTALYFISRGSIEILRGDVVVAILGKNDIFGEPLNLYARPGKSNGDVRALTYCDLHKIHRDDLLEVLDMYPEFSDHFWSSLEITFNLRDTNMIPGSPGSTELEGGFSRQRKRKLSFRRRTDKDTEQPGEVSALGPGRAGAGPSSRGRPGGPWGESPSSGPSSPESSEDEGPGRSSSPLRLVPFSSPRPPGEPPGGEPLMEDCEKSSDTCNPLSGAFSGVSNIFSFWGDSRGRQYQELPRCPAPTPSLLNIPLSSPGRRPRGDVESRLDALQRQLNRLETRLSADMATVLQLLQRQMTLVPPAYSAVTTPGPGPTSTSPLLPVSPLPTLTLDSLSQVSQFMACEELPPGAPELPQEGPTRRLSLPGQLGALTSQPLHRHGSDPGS

[20] = Oral bioavailability in Wistar rat at 10 mg/kg; assay type: ADME, organism-based; conditions: in vivo
[21] = molecular target: T1, Tyrosine-protein kinase Tec (Homo sapiens, UniProt P42680); experiment: Inhibition of N-terminal His6-tagged human TEC (174 to end aminoacids) expressed in baculovirus infected Sf21 cells at 1 uM; conditions: sf21, 1 µM
T1 sequence (P42680 whole entry): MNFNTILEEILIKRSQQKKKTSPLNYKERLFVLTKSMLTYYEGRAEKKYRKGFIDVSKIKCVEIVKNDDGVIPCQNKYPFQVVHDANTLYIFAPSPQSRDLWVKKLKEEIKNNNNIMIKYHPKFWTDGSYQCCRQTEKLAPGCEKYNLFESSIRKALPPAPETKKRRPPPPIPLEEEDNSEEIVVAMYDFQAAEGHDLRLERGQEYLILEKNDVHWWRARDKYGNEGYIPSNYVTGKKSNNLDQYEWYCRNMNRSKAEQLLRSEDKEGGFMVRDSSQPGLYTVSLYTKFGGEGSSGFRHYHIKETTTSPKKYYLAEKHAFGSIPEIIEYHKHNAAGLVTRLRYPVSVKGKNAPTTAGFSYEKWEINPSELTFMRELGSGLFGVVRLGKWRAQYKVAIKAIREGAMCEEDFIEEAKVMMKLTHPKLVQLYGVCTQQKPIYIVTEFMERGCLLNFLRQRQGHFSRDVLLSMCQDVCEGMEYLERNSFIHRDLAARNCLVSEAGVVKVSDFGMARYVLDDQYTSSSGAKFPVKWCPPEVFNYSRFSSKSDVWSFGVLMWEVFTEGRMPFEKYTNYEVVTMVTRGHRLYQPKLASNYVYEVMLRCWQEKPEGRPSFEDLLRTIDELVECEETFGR

[22] = Cmax in C57BL/6 mouse at 1 mg/kg, po; assay type: ADME, organism-based; design: dose 1 mg/kg, route oral; conditions: in vivo
Mus musculus [23] = experiment: Antiarthritic activity in […] model of collagen-induced arthritis assessed as reduction in ankle swelling at 30 mg/kg, po administered via gavage once daily starting from day 6 to day 16 and measured from day 10 to day 17 by caliper method; assay type: functional, organism-based
Procedure, shortened: as §1

[24] = Kinetic solubility of the compound; assay type: physicochemical; conditions: read-out: Kinetic_solubility
Rattus norvegicus [25] = experiment: Antiarthritic activity in Lewis rat model of collagen-induced arthritis assessed as reduction in ankle histopathological scores at 30 mg/kg, po administered via gavage once daily starting from day 6 to day 16 relative to control; design: scale not given: the % may be the effect or the level left
Mus musculus [26] = experiment: Antiarthritic activity in […] model of collagen-induced arthritis assessed as reduction in ankle swelling at 10 mg/kg, po administered via gavage once daily starting from day 6 to day 16 and measured from day 11 to day 17 by caliper method; assay type: functional, organism-based
Procedure, shortened: as §1

C=CC(=O)N1CCC(CNc2ncnc(N)c2-c2ccc(Oc3ccccc3)cc2)CC1 [EVOBRUTINIB]
Activity (Rattus norvegicus [1]): 1%
half-life [2]: 1 h
microsomal CLint at 1 µM [3]: 110 µL/min/mg
Tmax [4]: 0.25 to 1 h
Activity (Mus musculus [5]): Active
half-life [6]: 1 h
Activity (Rattus norvegicus [7]): 63%
inhibition (INH) (Mus musculus [8]): 25%
Papp A→B at 2 h, 1 µM [9]: 220 nm/s
remaining at 4 h [10]: 81%
inhibition (INH) (Mus musculus [11]): 17%
Activity (Rattus norvegicus [12]): 3%
Tmax [13]: 0.25 to 1 h
Tmax [14]: 0.25 to 1 h
bioavailability [15]: ≤ 25%
Activity (Rattus norvegicus [16]): 42%
half-life [17]: 1 h
inhibition (INH) (Mus musculus [18]): 71%
Ki [19]: 3.1 µM
bioavailability [20]: < 5%
inhibition (INH) [21]: Active
Cmax [22]: 0.052 µM
Activity (Mus musculus [23]): Active
solubility kinetic [24]: 60 µM (≈ 25.8 µg/mL)
Activity (Rattus norvegicus [25]): 94%
Activity (Mus musculus [26]): Active
